Measurements reported in the EternaBench riboswitch data.

Test system: MS2 coat protein
Assay: apparent Kd, MS2 coat protein; higher = weaker binding; RNA-MaP array; FMN 200 µM where present
In short: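 Stalled E. coli RNA polymerase produced the designs on Illumina sequencing-chip clusters. SNAP-549-labelled MS2 coat protein was added from 0.7 or 1.5 nM, doubling to 3 µM, without and then with constant ligand, in 100 mM Tris-HCl pH 7.5, 80 mM KCl, 4 mM MgCl2, BSA, DTT, yeast tRNA and Tween-20. The apparent Kd is the median of filtered per-cluster fits of green signal normalised to red-channel RNA signal and control-cluster median Fmax.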

[1] = designed as: ON switch for flavin mononucleotide, no ligand
[2] = ligand present: flavin mononucleotide, designed as: ON switch for flavin mononucleotide
[3] = designed as: OFF switch for flavin mononucleotide, no ligand
[4] = ligand present: flavin mononucleotide, designed as: OFF switch for flavin mononucleotide

Sequence	apparent Kd [1]	apparent Kd [2]	apparent Kd [3]	apparent Kd [4]
AACCUACAUGAGGAUCACCCAUGUAUCUGAGGCACAGGAUAUCGACAGGCAAGACACCUGCGAGAAGGGUGACCUC	94 nM	39.9 nM	–	–
AGUCGGAGCAGAGGAUAUAUACAUGAGGAUCACCCAUGUGACUGACUACGCUGGAAACAGCAUGUAUAGAAGGCUGCUCCGACA	–	–	448 nM	882 nM
CACCGUUACCUAGGAUAUAGUACAUGAGGAUCACCCAUGUAAUAAAUGAGAAUUUCGGAUGUAUGCUAGAAGGAGGAAAUCGGC	–	–	39 nM	40.2 nM
GUGCUGCAGCUGUGCACGAGACAUGAGGAUCACCCAUGUGACAGAAGGGACUUGUUAAAGGUAGGUCAGGAUAUGUCUUAAAAG	107 nM	37.3 nM	–	–
GAAAAACAUGAGGAUCACCCAUGUAGAAAUAUGGGAGGAUAUACAAAGUCGAAAGACAAAGUAGAAGGCCUAAAAG	146 nM	26.9 nM	–	–
GGAUAGGACGGAGGAUAUACGUGCUAGAGAUACUAGCAAAAUUUCCUCACAUGAGGAUCACCCAUGUAGAAGGCUGUCCUAUCG	–	–	12.2 nM	222 nM
CAAUAUAACACAGGAUAUGUCUCGUUUACAUGAGGAUCACCCAUGUCCGAAACAGAAGGGUGACCUGAUAUAGGACGUUAGGUG	367 nM	138 nM	–	–
GUGGUCAGACAUGAGGAUCACCCAUGUGGAAUAAAUAAGGGACAGGAUAUUCAAUAUAGGAUAUAGAAGAAGGGUUGGUUGGUG	96.1 nM	125 nM	–	–
AAAAGAUAAGCAGGAUAUCGAACAACUCAUGGGCUAUGCCAUCCGCACAUGAGGAUCACCCAUGUCGAGAAGGGCUAAGAGUAG	–	–	9.82 nM	25.8 nM
GUAAACCUAGGAUAUACAUGAGGAUCACCCAUGUAAAGUUUCGUAAAAAGAUAAUCGAGUAGAAGGAGGUAGAU	–	–	21.4 nM	23.4 nM
UCCUACAUGGGAGGAUAUCCUCAUGAGACAUGAGGAUCACCCAUGUAUUAUAAGCCGAAAGGCAAGGAGAAGGCCCAUGUAGGU	34.9 nM	18 nM	–	–
UCAUACAUUCGAGGAUAUCGGUGAUAACUCAAACGAGAAGGCGAUUUAAAACAUAAUGCUGUAGACAUGAGGAUCACCCAUGUA	476 nM	182 nM	–	–
AUAUAUAUUAGAGGAUAUGUGUUCAUGUUACAUGAGGAUCACCCAUGUUUAGGUUGAUUGAUCUUACAGAAGGCUAUACAAUGA	–	–	97.2 nM	78.5 nM
ACCAUUUACUAGUUUUCUAUACAUGAGGAUCACCCAUGUUUUUAGGAUAUCAGCGUGAAACACGCUGAGAAGGAAGAACAAUCG	–	–	19.1 nM	24.6 nM
GCUUCUUAAUUUCAAACUUACGAUUCAGAAGGUGAAUUUUACACAUGAGGAUCACCCAUGUUACUCAAGGAUAUGAUUUGACUA	18.7 nM	14 nM	–	–
AGGAGGUUAGGAUAUGCUGCUCGUCACUUGCGUGAUGAGUAGCAGAAGGGACAUGAGGAUCACCCAUGUAAAGA	–	–	43.1 nM	27.7 nM
CCGAAUGUCACAGGAUAUGGUCCGGGCACGCGACCAGAAGGGUGAUCUCACAUGAGGAUCACCCAUGUGCAGUUGUUAAGCUGC	23.8 nM	106 nM	–	–
GCCAUCGCAUGAGGAUAUCGUCAGGUUUCCUGACGAGAAGGCAUGUCAUAAGACAUGAGGAUCACCCAUGUAGUUAAGAUGGCA	658 nM	57 nM	–	–
UUUUAACAUGAGGAUCACCCAUGUGAGGAUAUCGAAAUUUAUAUUAAUAUUAAUAAUUCGAGAAGGCACAUUUU	–	–	142 nM	137 nM
GCAGCGUAUGUAGGAUAUCGGUCAGUUUCUGAUCGAGAAGGACAUGAGGAUCACCCAUGUAAAAUACCGACUUUGUCGGGCUGC	–	–	6.43 nM	8.11 nM
UGUGUGUGGGCAGGAUAUGCGUGAAGAUGUAUGAUGUAGUGUGAUGUAACAUGAGGAUCACCCAUGUAGAAGGGCCGGUGUGUG	–	–	124 nM	129 nM
UAUAAAUUAAAAGGAUAUUCAUACCGGAAACGGACAUGAGGAUCACCCAUGUGGCGAAAGCCUUGGGAGAAGGUAUUAAAUAAU	268 nM	263 nM	–	–
AAAUAAAGCAGUGUAUUAAGAUCACAUGAGGAUCACCCAUGUAGAAGGCUCGAGCAAAAUGCUCGAGAGGAUAUACAACACUGC	–	–	10.2 nM	195 nM
